Measured values from different studies.
Lines come from different studies, so protocols differ.
Target: Protein-tyrosine kinase 2-beta (PTK2B, Homo sapiens, UniProt Q14289)

SMILES	assay	conditions	measurement	result
N#CC1(c2ccccn2)CCN(Cc2cc(C(=O)O)c(=O)n3ccccc23)CC1	cell-free assay, competition with immobilised ligand	1 µM	remaining binding	100%
COc1ncccc1-c1cnn2ccc(N3CCN(C(=O)OC(C)C)CC3)nc12	binding, competition with immobilised ligand	1 µM	remaining binding	100%
O=c1[nH]c2ccccc2n1C1CCN(Cc2ccc(-c3[nH]c4cc5ncnc5cc4nc3-c3ccccc3)cc2)CC1	enzyme activity	0.5 µM	remaining activity	105%
Cc1nn(C)cc1-c1nc2c(N3CCN(Cc4ccc(Cl)cc4)CC3)c(Cl)cnc2[nH]1	binding, competition with immobilised ligand	1 µM	remaining binding	100%
Cn1cc(-c2cccc(N3CCc4c(sc5c4CC(C)(C)C5)C3=O)c2CO)cc(Nc2ccncn2)c1=O	enzyme activity, inhibitor	1 µM	inhibition	2%
Nc1ncc(-c2nc(N3CCOCC3)nc(N3CCOCC3)n2)c(C(F)F)n1	binding, competition with immobilised ligand	10 µM	remaining binding	70%
Cn1cc(-c2cc(F)cc(N3CCn4c(cc5c4CCCC5)C3=O)c2CO)cc(Nc2ccc(N3CCN(C4COC4)CC3)cn2)c1=O	enzyme activity, inhibitor	0.1 µM	inhibition	6%
Cn1cncc1[C@@](O)(COc1ccc(C#N)cc1-c1ccc(OC(F)(F)F)cc1)c1ccc(C#N)cc1	cell-free assay, competition with immobilised ligand	1 µM	remaining binding	100%
